Assay outcomes: PubChem BioAssay, The Scripps Research Institute Molecular Screening Center
PAFAH2 inh: PAFAH2 enzyme inhibitors, primary screen, biochemical, fluorescence polarization, human. hit rate 0.99% among 340,000. Platelet-activating factor acetylhydrolase 2, cytoplasmic (Homo sapiens), Q99487. inhibition, % at 3.39 µM. AID 492956, 2010. recombinant PAFAH2, FP-rhodamine activity probe;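 active = inhibition above the mean over all tested compounds plus 3 SD, cut at about 30% in these data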;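 also: inhibitors block probe labeling of enzyme so polarization drops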
pPAFAH FP inh: pPAFAH enzyme inhibitors, primary screen, biochemical, fluorescence polarization, human; recombinant pPAFAH, FP-rhodamine probe fluorescence polarization; hit rate 1.5% among 330,000; inhibition, % at 3.39 µM; Platelet-activating factor acetylhydrolase (Homo sapiens), Q13093; AID 463082, 2010;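 active = inhibition above the mean inhibition across the screen plus 3 SD, cut at about 25% in these data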;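 also: inhibitors block binding of the rhodamine activity-based probe so polarization drops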
PAFAH1B2 inh: PAFAH1B2 enzyme inhibitors, primary screen, biochemical, fluorescence polarization, human; Platelet-activating factor acetylhydrolase IB subunit alpha2 (Homo sapiens), P68402; recombinant PAFAH1B2, FP-rhodamine activity probe; inhibition, % at 3.39 µM; hit rate 1.2% among 340,000;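 active = inhibition above the mean of all tested compounds plus 3 SD, cut at about 24% in these data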
Target sequence (P68402 whole entry, looked up): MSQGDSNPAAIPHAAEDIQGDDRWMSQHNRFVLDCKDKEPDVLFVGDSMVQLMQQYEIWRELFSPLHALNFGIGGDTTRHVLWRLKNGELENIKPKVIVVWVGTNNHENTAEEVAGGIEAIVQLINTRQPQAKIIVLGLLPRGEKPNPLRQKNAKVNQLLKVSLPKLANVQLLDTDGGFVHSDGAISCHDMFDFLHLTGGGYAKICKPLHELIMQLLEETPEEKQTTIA
PAFAH1B3 FP inh: PAFAH1B3 enzyme inhibitors, primary screen, biochemical, fluorescence polarization, human. inhibition, % at 3.39 µM. recombinant PAFAH1B3, FP-rhodamine probe. Platelet-activating factor acetylhydrolase IB subunit alpha1 (Homo sapiens), Q15102. hit rate 0.28% among 340,000;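 active = inhibition above the screen-wide average of all tested compounds plus 3 SD, cut at about 25% in these data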
Target sequence (Q15102 whole entry, looked up): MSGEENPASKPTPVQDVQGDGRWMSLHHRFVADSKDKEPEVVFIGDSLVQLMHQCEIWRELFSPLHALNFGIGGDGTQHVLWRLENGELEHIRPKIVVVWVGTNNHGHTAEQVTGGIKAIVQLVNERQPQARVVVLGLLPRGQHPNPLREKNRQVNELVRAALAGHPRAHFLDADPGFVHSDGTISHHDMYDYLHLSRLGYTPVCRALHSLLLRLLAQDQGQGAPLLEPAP
ASAP1 inh: inhibitors of human ASAP1 ArfGAP activity, primary screen, biochemical, fluorescence polarization; Arf-GAP with SH3 domain, ANK repeat and PH domain-containing protein 1 (Homo sapiens), …; ASAP1-stimulated ARF1 GTP hydrolysis, GDP FP detection; inhibition, % at 16.5 µM; hit rate 0.19% among 360,000; in the data active = inhibition above about 25%
ARFGAP1 inh: inhibitors of rat ARFGAP1 GAP activity, primary screen, biochemical, fluorescence polarization, GDP tracer. ADP-ribosylation factor GTPase-activating protein 1 (Rattus norvegicus), Q62848. Arfgap1-stimulated ARF1 GTP hydrolysis, GDP FP detection. inhibition, % at 16.5 µM. hit rate 0.26% among 360,000. AID 651572, 2012;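 active = inhibition above a per-plate limit, mean inhibition of low control wells plus 3 SD, cut at about 25% in these data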
Target sequence (Q62848 1-136 limits assumed): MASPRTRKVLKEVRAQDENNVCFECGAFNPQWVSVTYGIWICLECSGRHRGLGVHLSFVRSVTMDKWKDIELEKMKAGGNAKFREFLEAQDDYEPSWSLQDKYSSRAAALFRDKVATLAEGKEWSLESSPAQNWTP
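Assay system: Rat Arfgap1 GAP domain (His6, aa 1-136), purified enzyme | Buffer or medium: HEPES 25 mM pH 7.5, NaCl 150 mM, MgCl2, DTT | Schedule: GTP hydrolysis reaction 2 h at 25 °C | Signal: FP of antibody-bound GDP Alexa 633 tracer, ex 620/em 688 nm | Measure: Percent inhibition of Arfgap1-stimulated GTP hydrolysis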
Large screens that a line does not name were inactive. In the library only some 2.8% were active in any assay of this set; here they are far more common.

COc1cccc2sc(Nc3nc(-c4ccccn4)cs3)nc12	pPAFAH FP inh 28 (no result: ASAP1 inh, ARFGAP1 inh)
O=C(CCNS(=O)(=O)c1ccc(Br)cc1)NCCCSc1ccccc1	PAFAH1B2 inh 26
Nc1ccc(N2CCCCC2)cc1N1CCCCC1	none
O=C(CSc1ccccc1)NCCc1ccc(F)cc1	PAFAH1B2 inh 27
Cc1ccc(C)c(CNS(=O)(=O)c2c(C(=O)N3CCCC3)c(C)n(C)c2C)c1	none
O=C(Cc1ccc(NC(=O)C2CCN(C(=O)C3CCC3)CC2)cc1)Nc1cccc(C(=O)N2CCCCC2)c1	none (no result: pPAFAH FP inh)
Cc1ccc(NC2=C(NCCO)C(=O)c3ccccc3C2=O)cc1	none
COc1cccc(NC(=O)Nc2cc(C(=O)O)ccc2N2CC3CC(C2)c2cccc(=O)n2C3)c1 (stereo unspecified)	pPAFAH FP inh 34
Cc1nc2c(C(=O)NCc3ccccc3Cl)c[nH]n2c(=O)c1Cl	pPAFAH FP inh 32
COC(=O)Nc1nc(C)c(C(=O)c2ccccc2)s1	none
Cc1ccc(Oc2ccc(OCC(=O)OC3CCS(=O)(=O)C3)cc2)cc1 (stereo unspecified)	pPAFAH FP inh 31 (no result: PAFAH2 inh, PAFAH1B2 inh, PAFAH1B3 FP inh, ASAP1 inh, ARFGAP1 inh)
CC(C)=CCC/C(C)=C/CNC(=O)C[C@H]1C[C@H](C(=O)N2CCOCC2)[C@@]2(C)c3[nH]c4cc(-c5ccco5)ccc4c3CCN2C1=O	pPAFAH FP inh 25 (no result: ASAP1 inh, ARFGAP1 inh)
CCC(=O)N1CCc2cc(S(=O)(=O)NC(Cc3ccccc3)C(=O)O)ccc21 (stereo unspecified)	pPAFAH FP inh 28
Cc1ccc(S(=O)(=O)N2CCN(C(=S)NCCc3ccccc3)CC2)cc1	PAFAH1B2 inh 45
Cc1ccc(S(=O)(=O)N2CCN(C(=O)c3ccco3)CC2)c(C)c1	none
O=[N+]([O-])c1cc(S(=O)(=O)N2CCCCCC2)ccc1F	PAFAH1B2 inh 29
O=C(NCC(c1ccco1)N1CCCC1)c1cccc(S(=O)(=O)Nc2ccc(Br)cc2)c1 (stereo unspecified)	pPAFAH FP inh 28
Cc1[nH]c2ccccc2c1SCc1nnc(SCc2ccccc2)n1C	none
O=C(Nc1ccc(F)c(Cl)c1)C1CC2CCC1C2 (stereo unspecified)	none
Nc1nnc(CC(=O)N/N=C/c2cc([N+](=O)[O-])cc(Br)c2O)s1	pPAFAH FP inh 28, PAFAH1B2 inh 25
O=C1NN(c2ccccc2)C(=O)/C1=C/c1ccc(Sc2ccc(Cl)cc2)o1	PAFAH1B2 inh 29
CCOC(=O)c1ncn2c1[C@@H]1CCNC1C(=O)c1cc(OC)ccc1-2 (stereo partly specified)	none
COc1ccccc1CN(C)CC(=O)NC(=O)NC1CCCCC1	pPAFAH FP inh 34
CC1CCCN(C(=O)c2ccc(OC3CCN(CCc4ccccc4)CC3)cc2)C1 (stereo unspecified)	none
Cc1nc(C(F)(F)F)ccc1C(=O)N1CCCC1(C)C(=O)NCC(C)C (stereo unspecified)	none (no result: PAFAH2 inh, pPAFAH FP inh, PAFAH1B2 inh, PAFAH1B3 FP inh)
CCN(C(=O)c1ccc(NC(=O)Cc2ccccc2)cc1)c1ccccc1	PAFAH1B2 inh 26 (no result: pPAFAH FP inh)
Cc1ccc(-c2cc3ccccc3nc2N2CCOCC2)cc1	pPAFAH FP inh 26 (no result: PAFAH2 inh, PAFAH1B2 inh, PAFAH1B3 FP inh)
Cc1nc2ccccc2n2c(O)c(CC(=O)O)cc12	pPAFAH FP inh 27
O=C(Nc1ccc(S(=O)(=O)N2CCOCC2)cc1)c1cc(-c2ccccc2O)n[nH]1	none
CCc1ccc(CN(C)Cc2nc(Cc3cccc(C(F)(F)F)c3)no2)nc1	none
O=C(COC(=O)CCc1nc2ccccc2s1)Nc1ncc(Cl)cc1Cl	none
Cc1cc(O)c(C(=O)/C=C/c2ccccc2)c(=O)o1	none (no result: pPAFAH FP inh)
O=C(CCC1CCCC1)NCCCNC(=O)CCC1CCCC1	none
C[C@H](CO)N1C[C@H](C)[C@@H](CN(C)C(=O)Nc2ccccc2)Oc2c(NC(=O)Nc3ccc(C(F)(F)F)cc3)cccc2C1=O	PAFAH1B2 inh 36
COc1ccccc1Cc1c(-c2ccc(C#N)cc2)nc2c(C)cc(Br)cn12	none (no result: PAFAH2 inh, pPAFAH FP inh, PAFAH1B2 inh, PAFAH1B3 FP inh)
O=C(NNc1c2ccccc2nc2ccccc12)c1ccccc1O	pPAFAH FP inh 32
CCCNC(=O)c1ccc(-c2nn(C)c(=O)c3ccccc23)cc1	pPAFAH FP inh 32
CCN(CC)c1ccc(N=Cc2ccc(N(CC)CC)cc2O)cc1	pPAFAH FP inh 29
O=C1/C(=C2\C(=O)N(Cc3ccc(F)cc3)c3ccccc32)SC(=S)N1CCS(=O)(=O)O	none
Cc1nc2ccc(NS(=O)(=O)c3ccc(C)c(C)c3)cc2s1	none
O=c1c2c3c(sc2[nH]c(=S)n1Cc1ccco1)CCC3	pPAFAH FP inh 25
O=C(Nc1ccc2c(c1)OCO2)c1csc([C@@H]2C[C@H](O)[C@@H](CO)O2)n1	none (no result: PAFAH2 inh, pPAFAH FP inh, PAFAH1B2 inh, PAFAH1B3 FP inh)
Cc1ccc2nc(SCC(=O)N3CCN(c4ccccc4)CC3)[nH]c2c1	PAFAH1B2 inh 30
Cc1nc(SCCc2ccccc2)[nH]c(=O)c1C	pPAFAH FP inh 27 (no result: ASAP1 inh, ARFGAP1 inh)
C[C@H](CO)N1C[C@H](C)[C@@H](CN(C)C(=O)c2ccc(N3CCN(C)CC3)cc2)OCc2cnnn2CCCC1=O	none (no result: PAFAH2 inh, pPAFAH FP inh, PAFAH1B2 inh, PAFAH1B3 FP inh)
O=C(COc1ccccc1Cl)Nc1ccc(N2CCCC2)cc1	pPAFAH FP inh 58
O=C(O)CCCC(=O)N1CCN(c2nc(-c3ccccc3Cl)c3cc(Br)ccc3n2)CC1	pPAFAH FP inh 28
CCN(CC)CCCn1c2c(c(SCC(=O)Nc3cccc4ccccc34)nc1=O)CCC2	PAFAH2 inh 32, PAFAH1B2 inh 34, PAFAH1B3 FP inh 36
CCOc1ccc2[nH]c(C(=O)N/N=C/c3ccc(OC)cc3)cc2c1	none (no result: pPAFAH FP inh)
Cc1c(C(c2ccccc2)c2c(C)n(C)n(-c3ccccc3)c2=O)c(=O)n(-c2ccccc2)n1C	none
Oc1cc(NCCN2CCOCC2)cc2cccnc12	PAFAH1B3 FP inh 54
O=C(NCc1ccco1)c1ccc2nc([C@@H]3O[C@H](CO)[C@H](O)[C@H](O)[C@H]3O)[nH]c2c1	none (no result: PAFAH2 inh, pPAFAH FP inh, PAFAH1B2 inh, PAFAH1B3 FP inh)
CCOC(=O)c1c(-c2ccccc2)csc1NC(=O)/C(C#N)=C/c1ccc(OC)c(OC)c1	none
CCCC(=O)NCc1ccc2c(c1)cc(C)n2C	ARFGAP1 inh 33
Cc1[nH]n(-c2ncc(-c3ccc(Cl)cc3)s2)c(=O)c1C(c1ccc(Cl)cc1)C(C#N)C#N (stereo unspecified)	pPAFAH FP inh 29 (no result: ASAP1 inh, ARFGAP1 inh)
Cc1ccccc1-c1nnc(SCC(=O)c2c(N)n(C3CC3)c(=O)[nH]c2=O)o1	none
CC1CCCC(C)N1C(=O)COC(=O)/C=C/c1ccc(Br)o1 (stereo unspecified)	none
COCCn1c(CCC(=O)O)ccc1-c1cccs1	none
CC(C)(C=O)C1=CC(=O)c2ccccc2C1=O	none
